Results reported in ChEMBL document CHEMBL5576109, “Hydantoin derivative dimers as broad-spectrum antimicrobial agents against ESKAPE pathogens with enhanced killing rate and stability” (RSC Med Chem, 2024).
≈ marks a conversion by molar mass, not a printed value.

How the values were obtained:
Staphylococcus aureus [1] = assay: Antibacterial activity against Staphylococcus aureus ATCC 29213 assessed as reduction bacterial growth after 16 hrs by TECAN SPARK microplate reader analysis; type: functional
Outline: (§1)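 Single colony grown overnight in 4 mL TSB at 37 °C, diluted 100-fold and grown to mid-log phase. Compounds 2-fold serially diluted in TSB and mixed 1:1 with bacteria in TSB (1 × 10^6 CFU/mL). Incubated 16 h at 37 °C, then A600 read. MIC taken as the lowest concentration giving complete growth inhibition.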

Klebsiella pneumoniae = assay: Antibacterial activity against Klebsiella pneumoniae ATCC 10031 assessed as reduction bacterial growth after 16 hrs by TECAN SPARK microplate reader analysis; type: functional; outline: as §1
Escherichia coli [2] = assay: Antibacterial activity against Escherichia coli ATCC 25922 assessed as reduction bacterial growth after 16 hrs by TECAN SPARK microplate reader analysis; type: functional; outline: as §1
Pseudomonas aeruginosa = assay: Antibacterial activity against Pseudomonas aeruginosa CMCC 10104 assessed as reduction bacterial growth after 16 hrs by TECAN SPARK microplate reader analysis; type: functional; outline: as §1
Enterococcus faecalis = assay: Antibacterial activity against Enterococcus faecalis ATCC 29212 assessed as reduction bacterial growth after 16 hrs by TECAN SPARK microplate reader analysis; type: functional; outline: as §1
[3] = Hemolytic activity in mouse red blood cells assessed as hemolysis incubated for 1 hr by TECAN SPARK microplate reader analysis; type: toxicity, cell-based, Erythrocyte; conditions: red blood cells (erythrocytes)
Outline: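 Mouse RBCs washed three times in 1× PBS by centrifugation (3500 rpm, 10 min) and made up as a 5% v/v suspension. Incubated with 2-fold serially diluted compound in PBS for 1 h at 37 °C, then centrifuged. Supernatant diluted in PBS and A540 read. % hemolysis calculated relative to 1% Triton X-100 (100%) and PBS (0%).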

Acinetobacter baumannii = assay: Antibacterial activity against Acinetobacter baumannii ATCC 19606 assessed as reduction bacterial growth after 16 hrs by TECAN SPARK microplate reader analysis; type: functional; outline: as §1
Staphylococcus aureus [4] = assay: Antibacterial activity against methicillin-resistant Staphylococcus aureus ATCC 43300 assessed as reduction bacterial growth after 16 hrs by TECAN SPARK microplate reader analysis; type: functional
Outline: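 Broth microdilution in TSB: single colony grown overnight at 37 °C, diluted 100-fold and grown to mid-log phase. 2-fold serial compound dilutions mixed 1:1 with bacteria at 1 × 10^6 CFU/mL, incubated 16 h at 37 °C, absorbance read at 600 nm. MIC taken as lowest concentration giving complete growth inhibition.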

Bacillus subtilis = assay: Antibacterial activity against Bacillus subtilis ATCC 6633 assessed as reduction bacterial growth after 16 hrs by TECAN SPARK microplate reader analysis; type: functional; outline: as §1
Escherichia coli [5] = assay: Drug resistance, ratio of MIC for Escherichia coli ATCC 25922 after 25 passages to MIC for Escherichia coli ATCC 25922 after initial exposure; type: functional
Outline: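 Serial passage resistance selection: after each broth MIC determination, bacteria from the 1/2 MIC well were withdrawn and diluted to 1 × 10^6 CFU/mL for the next MIC measurement. Repeated for 25 passages; MIC after passage 25 compared with the initial MIC.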

Molecule	MIC (Staphylococcus aureus [1]) [µg/mL]	MIC (Klebsiella pneumoniae) [µg/mL]	MIC (Escherichia coli [2]) [µg/mL]	MIC (Pseudomonas aeruginosa) [µg/mL]	MIC (Enterococcus faecalis) [µg/mL]	HC50 at 1 h [3] [µg/mL]	MIC (Acinetobacter baumannii) [µg/mL]	MIC (Staphylococcus aureus [4]) [µg/mL]	MIC (Bacillus subtilis) [µg/mL]	Ratio (Escherichia coli [5])
NCCCC[C@H]1C(=O)N(C23C[C@H]4C[C@@H](C2)C[C@@H](C3)C4)C(=O)N1Cc1ccc(-c2ccc(CN3C(=O)N(C45C[C@H]6C[C@@H](C4)C[C@@H](C5)C6)C(=O)[C@@H]3CCCCN)cc2)cc1	1.95 (≈ 2.47 µM)	7.81 (≈ 9.9 µM)	62.5 (≈ 79.2 µM)	250 (≈ 317 µM)	7.81 (≈ 9.9 µM)	33.6	15.6 (≈ 19.8 µM)	125 (≈ 158 µM)	7.81 (≈ 9.9 µM)	
CO[C@H]1/C=C/O[C@@]2(C)Oc3c(C)c(O)c4c(O)c(c(/C=N/N5CCN(C)CC5)c(O)c4c3C2=O)NC(=O)/C(C)=C\C=C\[C@H](C)[C@H](O)[C@@H](C)[C@@H](O)[C@@H](C)[C@H](OC(C)=O)[C@@H]1C [RIFAMPIN]	0.12 (≈ 0.146 µM)		7.81 (≈ 9.49 µM)							
CCCCCCN1C(=O)[C@H](CCCCNC(=N)N)N(Cc2ccc3cc(CN4C(=O)N(CCCCCC)C(=O)[C@@H]4CCCCNC(=N)N)ccc3c2)C1=O	3.91 (≈ 5.23 µM)	7.81 (≈ 10.5 µM)	15.6 (≈ 20.9 µM)	15.6 (≈ 20.9 µM)	3.91 (≈ 5.23 µM)	117	31.2 (≈ 41.8 µM)	15.6 (≈ 20.9 µM)	3.91 (≈ 5.23 µM)	
CCCCCCN1C(=O)[C@H](CCCCN)N(Cc2ccc(CN3C(=O)N(CCCCCC)C(=O)[C@@H]3CCCCN)c3ccccc23)C1=O	15.6 (≈ 23.6 µM)	31.2 (≈ 47.1 µM)	125 (≈ 189 µM)	62.5 (≈ 94.3 µM)	62.5 (≈ 94.3 µM)		125 (≈ 189 µM)	125 (≈ 189 µM)	15.6 (≈ 23.6 µM)	
CCCCCCN1C(=O)[C@H](CCCCN)N(Cc2ccc(CCc3ccc(CN4C(=O)N(CCCCCC)C(=O)[C@@H]4CCCCN)cc3)cc2)C1=O	1.95 (≈ 2.72 µM)	3.91 (≈ 5.45 µM)	3.91 (≈ 5.45 µM)	125 (≈ 174 µM)	7.81 (≈ 10.9 µM)	20.9	3.91 (≈ 5.45 µM)	15.6 (≈ 21.8 µM)	7.81 (≈ 10.9 µM)	
CC1(C)S[C@@H]2[C@H](NC(=O)[C@H](N)c3ccccc3)C(=O)N2[C@H]1C(=O)O [AMPICILLIN]	0.98 (≈ 2.8 µM)		250 (≈ 715 µM)							
CCCCCCN1C(=O)[C@H](CCCCNC(=N)N)N(Cc2cccc(-c3cccc(CN4C(=O)N(CCCCCC)C(=O)[C@@H]4CCCCNC(=N)N)c3)c2)C1=O	1.95 (≈ 2.52 µM)	3.91 (≈ 5.06 µM)	7.81 (≈ 10.1 µM)	15.6 (≈ 20.2 µM)	7.81 (≈ 10.1 µM)	73.7	15.6 (≈ 20.2 µM)	7.81 (≈ 10.1 µM)	3.91 (≈ 5.06 µM)	
CCCCCCN1C(=O)[C@H](CCCCN)N(Cc2ccc(/C=C/c3ccc(CN4C(=O)N(CCCCCC)C(=O)[C@@H]4CCCCN)cc3)cc2)C1=O	3.91 (≈ 5.47 µM)	3.91 (≈ 5.47 µM)	31.2 (≈ 43.7 µM)	15.6 (≈ 21.8 µM)	7.81 (≈ 10.9 µM)	43.5	15.6 (≈ 21.8 µM)	31.2 (≈ 43.7 µM)	7.81 (≈ 10.9 µM)	
CN[C@H](CC(C)C)C(=O)N[C@H]1C(=O)N[C@@H](CC(N)=O)C(=O)N[C@H]2C(=O)N[C@H]3C(=O)N[C@H](C(=O)N[C@H](C(=O)O)c4cc(O)cc(O)c4-c4cc3ccc4O)[C@H](O)c3ccc(c(Cl)c3)Oc3cc2cc(c3O[C@@H]2O[C@H](CO)[C@@H](O)[C@H](O)[C@H]2O[C@H]2C[C@](C)(N)[C@H](O)[C@H](C)O2)Oc2ccc(cc2Cl)[C@H]1O [VANCOMYCIN]	1.95 (≈ 1.35 µM)		125 (≈ 86.3 µM)							
CCCCCCN1C(=O)[C@H](CCCCN)N(Cc2ccc(-c3ccc(-c4ccc(CN5C(=O)N(CCCCCC)C(=O)[C@@H]5CCCCN)cc4)cc3)cc2)C1=O	7.81 (≈ 10.2 µM)	62.5 (≈ 81.7 µM)	62.5 (≈ 81.7 µM)	250 (≈ 327 µM)	15.6 (≈ 20.4 µM)		125 (≈ 163 µM)	250 (≈ 327 µM)	3.91 (≈ 5.11 µM)	
CCCCCCCN1C(=O)[C@H](CCCCN)N(Cc2ccc(-c3ccc(CN4C(=O)N(CCCCCCC)C(=O)[C@@H]4CCCCN)cc3)cc2)C1=O	3.91 (≈ 5.45 µM)	7.81 (≈ 10.9 µM)	7.81 (≈ 10.9 µM)	15.6 (≈ 21.8 µM)	7.81 (≈ 10.9 µM)	156	7.81 (≈ 10.9 µM)	62.5 (≈ 87.2 µM)	3.91 (≈ 5.45 µM)	
COLISTIN	250		3.91							
CCCCCCN1C(=O)[C@H](CCCCN)N(Cc2ccc(-c3ccc(CN4C(=O)N(CCCCCC)C(=O)[C@@H]4CCCCN)cc3)cc2)C1=O	1.95 (≈ 2.83 µM)	1.95 (≈ 2.83 µM)	1.95 (≈ 2.83 µM)	15.6 (≈ 22.7 µM)	7.81 (≈ 11.3 µM)	32.8	3.91 (≈ 5.68 µM)	7.81 (≈ 11.3 µM)	1.95 (≈ 2.83 µM)	
CC1(C)S[C@@H]2[C@H](NC(=O)Cc3ccccc3)C(=O)N2[C@H]1C(=O)O [PENICILLIN G]	0.98 (≈ 2.93 µM)		250 (≈ 748 µM)							
CCCCCCN1C(=O)[C@H](CCCCN)N(Cc2cccc(CN3C(=O)N(CCCCCC)C(=O)[C@@H]3CCCCN)c2)C1=O	31.2 (≈ 51 µM)	62.5 (≈ 102 µM)	250 (≈ 408 µM)	31.2 (≈ 51 µM)	62.5 (≈ 102 µM)		125 (≈ 204 µM)	250 (≈ 408 µM)	7.81 (≈ 12.7 µM)	
CN(C)[C@@H]1C(O)=C(C(N)=O)C(=O)[C@@]2(O)C(O)=C3C(=O)c4c(O)cccc4[C@@](C)(O)[C@H]3C[C@@H]12 [TETRACYCLINE]	0.98 (≈ 2.21 µM)		7.81 (≈ 17.6 µM)							
CCCCCCCCCCCCN1C(=O)[C@H](CCCCN)N(Cc2ccc(-c3ccc(CN4C(=O)N(CCCCCCCCCCCC)C(=O)[C@@H]4CCCCN)cc3)cc2)C1=O	250 (≈ 292 µM)		250 (≈ 292 µM)							
CCCCN1C(=O)[C@H](CCCCN)N(Cc2ccc(-c3ccc(CN4C(=O)N(CCCC)C(=O)[C@@H]4CCCCN)cc3)cc2)C1=O	62.5 (≈ 98.8 µM)	15.6 (≈ 24.7 µM)	125 (≈ 198 µM)	125 (≈ 198 µM)	250 (≈ 395 µM)		62.5 (≈ 98.8 µM)	125 (≈ 198 µM)	15.6 (≈ 24.7 µM)	
GENTAMICIN										32
O=C(O)c1cn(C2CC2)c2cc(N3CCNCC3)c(F)cc2c1=O [CIPROFLOXACIN]	0.39 (≈ 1.18 µM)									
CCCCCCN1C(=O)[C@H](CCCCN)N(Cc2ccc(C#Cc3ccc(CN4C(=O)N(CCCCCC)C(=O)[C@@H]4CCCCN)cc3)cc2)C1=O	1.95 (≈ 2.73 µM)	7.81 (≈ 11 µM)	7.81 (≈ 11 µM)	15.6 (≈ 21.9 µM)	7.81 (≈ 11 µM)	18	7.81 (≈ 11 µM)	62.5 (≈ 87.7 µM)	3.91 (≈ 5.48 µM)	
CCCCCCN1C(=O)[C@H](CCCCN)N(Cc2ccc3cc(CN4C(=O)N(CCCCCC)C(=O)[C@@H]4CCCCN)ccc3c2)C1=O	3.91 (≈ 5.9 µM)	1.95 (≈ 2.94 µM)	15.6 (≈ 23.6 µM)	15.6 (≈ 23.6 µM)	31.2 (≈ 47.1 µM)	59.9	31.2 (≈ 47.1 µM)	15.6 (≈ 23.6 µM)	7.81 (≈ 11.8 µM)	
COc1cccc(OC)c1C(=O)N[C@@H]1C(=O)N2[C@@H]1SC(C)(C)[C@@H]2C(=O)O [METHICILLIN]								250 (≈ 657 µM)		
CCCCCCCCN1C(=O)[C@H](CCCCN)N(Cc2ccc(-c3ccc(CN4C(=O)N(CCCCCCCC)C(=O)[C@@H]4CCCCN)cc3)cc2)C1=O	31.2 (≈ 41.9 µM)	62.5 (≈ 83.9 µM)	250 (≈ 336 µM)	250 (≈ 336 µM)	31.2 (≈ 41.9 µM)		62.5 (≈ 83.9 µM)	250 (≈ 336 µM)	15.6 (≈ 21 µM)	
CCCCCN1C(=O)[C@H](CCCCN)N(Cc2ccc(-c3ccc(CN4C(=O)N(CCCCC)C(=O)[C@@H]4CCCCN)cc3)cc2)C1=O	7.81 (≈ 11.8 µM)	62.5 (≈ 94.6 µM)	7.81 (≈ 11.8 µM)	62.5 (≈ 94.6 µM)	31.2 (≈ 47.3 µM)	135	15.6 (≈ 23.6 µM)	15.6 (≈ 23.6 µM)	7.81 (≈ 11.8 µM)	
CCCCCCN1C(=O)[C@H](CCCCN)N(Cc2ccc(Oc3ccc(CN4C(=O)N(CCCCCC)C(=O)[C@@H]4CCCCN)cc3)cc2)C1=O	3.91 (≈ 5.55 µM)	3.91 (≈ 5.55 µM)	3.91 (≈ 5.55 µM)	31.2 (≈ 44.3 µM)	7.81 (≈ 11.1 µM)	69	3.91 (≈ 5.55 µM)	7.81 (≈ 11.1 µM)	3.91 (≈ 5.55 µM)	
CCCCCCN1C(=O)[C@H](CCCCN)N(Cc2ccc(CN3C(=O)N(CCCCCC)C(=O)[C@@H]3CCCCN)cc2)C1=O	31.2 (≈ 51 µM)	62.5 (≈ 102 µM)	250 (≈ 408 µM)	62.5 (≈ 102 µM)	125 (≈ 204 µM)		250 (≈ 408 µM)	250 (≈ 408 µM)	3.91 (≈ 6.38 µM)	
CCCCCCN1C(=O)[C@H](CCCCN)N(Cc2cccc(-c3cccc(CN4C(=O)N(CCCCCC)C(=O)[C@@H]4CCCCN)c3)c2)C1=O	3.91 (≈ 5.68 µM)	7.81 (≈ 11.3 µM)	3.91 (≈ 5.68 µM)	15.6 (≈ 22.7 µM)	15.6 (≈ 22.7 µM)	38	7.81 (≈ 11.3 µM)	7.81 (≈ 11.3 µM)	7.81 (≈ 11.3 µM)	
